Laboratory results published in ChEMBL document CHEMBL1125417, “Development of a series of phenyltetrazole leukotriene D4 (LTD4) receptor antagonists” (J Med Chem, 1992).
Calls of active or inactive are those of the source. The rule behind the calls is not given here.

Target: T1, Cysteinyl leukotriene receptor 1 (Cavia porcellus) (UniProt Q2NNR5)
T1 sequence (whole entry): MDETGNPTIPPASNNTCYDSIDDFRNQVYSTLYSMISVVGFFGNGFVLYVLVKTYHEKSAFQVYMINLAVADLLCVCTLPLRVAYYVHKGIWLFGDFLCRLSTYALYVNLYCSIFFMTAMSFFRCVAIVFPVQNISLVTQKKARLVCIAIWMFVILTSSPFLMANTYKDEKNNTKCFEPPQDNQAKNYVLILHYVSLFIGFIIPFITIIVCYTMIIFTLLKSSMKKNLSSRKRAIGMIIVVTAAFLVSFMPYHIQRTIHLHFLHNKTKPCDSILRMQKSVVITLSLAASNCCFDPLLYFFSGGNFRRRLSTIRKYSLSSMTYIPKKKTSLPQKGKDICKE
Experiment: Antagonistic activity against leukotriene D4 (LTD4) receptor
Type: functional
Method in brief: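 Isolated tissue strips in baths of physiological salt solution (mM: NaCl 118.2, NaHCO₃ 24.8, dextrose 10.0, Ca²⁺ 1.2) at 37 °C, gassed with 95% O₂/5% CO₂, under 0.5 g resting tension. Cumulative LTD₄ concentration–response curves were recorded. Each antagonist was in contact with the tissue for 30 min before the final LTD₄ curve.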

| SMILES | pKB |
| --- | --- |
| CCCCCCCCCCOc1ccc(-c2nnn(CCCCc3nnn[nH]3)n2)cc1 | 5.09 |
| c1ccc2oc(COc3ccc(-c4nnn(CCCCc5nnn[nH]5)n4)cc3)cc2c1 | 6.36 |
| c1ccc(CCCCOc2ccc(-c3nnn(CCCCCc4nnn[nH]4)n3)cc2)cc1 | 6.54 |
| NC(=O)CCCCn1nnc(-c2ccc(OCCCCc3ccccc3)cc2)n1 | 5.41 |
| c1ccc(CCCCOc2ccc(-c3nnn(CCCc4nnn[nH]4)n3)cc2)cc1 | 6.86 |
| O=C(O)CCCCn1nnc(-c2ccc(OCCCCc3ccccc3)cc2)n1 | 5.97 |
| FC(F)(F)CCCCCOc1ccc(-c2nnn(CCCCc3nnn[nH]3)n2)cc1 | 5.82 |
| c1ccc2nc(COc3ccc(-c4nnn(CCCCc5nnn[nH]5)n4)cc3)ccc2c1 | 6.68 |
| c1ccc(CCCCCCOc2ccc(-c3nnn(CCCCc4nnn[nH]4)n3)cc2)cc1 | 5.83 |
| FC(F)(F)CCCCCCCOc1ccc(-c2nnn(CCCCc3nnn[nH]3)n2)cc1 | 5.43 |

System: Cysteinyl leukotriene receptor 1 (Cavia porcellus)
Experiment: Antagonist activity tested against Cysteinyl leukotriene D4 receptor

| SMILES | pKB |
| --- | --- |
| c1cc(-c2nnn(CCCCc3nnn[nH]3)n2)ccc1OCCCCc1nn[nH]n1 | inactive |
| c1ccc(CCCCOc2ccc(-c3nnn(CCCCc4nnn[nH]4)n3)cc2)cc1 | 6.91 |
| CCCOc1ccc(-c2nnn(CCCCc3nnn[nH]3)n2)cc1 | 5.52 |
| c1ccc(CCCCOc2ccc(-c3nnn(CCCCCCCCc4nnn[nH]4)n3)cc2)cc1 | 5.7 |
| c1ccc(CCOc2ccc(-c3nnn(CCCCc4nnn[nH]4)n3)cc2)cc1 | 6.51 |
| O=C(O)c1ccccc1Cn1nnc(-c2ccc(CSc3ccc4ccccc4n3)cc2)n1 | 5.87 |
| c1ccc(CCCCOc2ccc(-c3nnn(CCCCCCc4nnn[nH]4)n3)cc2)cc1 | 6.24 |
| c1ccc(CCCCCOc2ccc(-c3nnn(CCCCc4nnn[nH]4)n3)cc2)cc1 | 5.9 |
| c1cc(CSc2ccc3ccccc3n2)cc(-c2nnn(CCCCc3nnn[nH]3)n2)c1 | 6.57 |
| O=C(O)c1ccccc1Cn1nnc(-c2cccc(CSc3ccc4ccccc4n3)c2)n1 | 7.02 |
| N#CNC(=O)CCCCn1nnc(-c2ccc(OCCCCc3ccccc3)cc2)n1 | 6.1 |
| Cc1ccccc1S(=O)(=O)NC(=O)NC(=O)CCCCn1nnc(-c2ccc(OCCCCc3ccccc3)cc2)n1 | 5.86 |
| O=C(O)c1ccc(Cn2nnc(-c3cccc(CSc4ccc5ccccc5n4)c3)n2)cc1 | 5.88 |
| c1ccc(CCCCn2nnc(-c3ccc(OCCCCc4nnn[nH]4)cc3)n2)cc1 | 5.8 |
| c1ccc(CCCCOc2ccc(-c3nn[nH]n3)cc2)cc1 | 5.92 |
| c1ccc(CCCCOc2ccc(-c3nnn(CCCCCCCc4nnn[nH]4)n3)cc2)cc1 | 5.96 |
| O=C(O)c1cccc(Cn2nnc(-c3cccc(CSc4ccc5ccccc5n4)c3)n2)c1 | 5.62 |
| O=C(O)c1cccc(Cn2nnnc2-c2cccc(CSc3ccc4ccccc4n3)c2)c1 | 6.2 |
| c1ccc(CCCCOc2ccc(-c3nnnn3CCCCc3nnn[nH]3)cc2)cc1 | 6.31 |
| Cc1ccccc1S(=O)(=O)NC(=O)CCCCn1nnc(-c2ccc(OCCCCc3ccccc3)cc2)n1 | 5.92 |
| FC(F)(F)CCCCOc1ccc(-c2nnn(CCCCc3nnn[nH]3)n2)cc1 | 5.92 |
| c1ccc(CCCCOc2cccc(-c3nnn(CCCCc4nnn[nH]4)n3)c2)cc1 | 5.38 |
| c1ccc(CCCOc2ccc(-c3nnn(CCCCc4nnn[nH]4)n3)cc2)cc1 | 6.79 |
